Assay outcomes from PubChem BioAssay.
Only some compounds are listed: those with a hit (about 4.7% of all), similar ones and a draw of the others.
HTR2A ag: mouse HTR2A agonism via beta-arrestin recruitment; activation, % at 7.6 µM; P35363; CHO-K1 mHTR2A beta-arrestin complementation, luminescence; percent of 30 µM serotonin response; actives 0.66% (n = 360,000);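 active means activation above a run cutoff, the mean activation of all tested compounds plus 3 SD, cut at about 14% in these data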;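 further: 0% = plate median of compound wells and 100% = 30 µM serotonin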
AHR act: human AHR activation. P35869. AHR-responsive luciferase reporter cells, luminescence. activation, % at 5 µM. actives 2.5% (n = 320,000); in the data active means activation above about 47%;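 further: 0% = vehicle wells and 100% = reference agonist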
MC4R antagonist: human MC4R antagonism in cAMP assay. AID 540295. actives 0.48% (n = 360,000). MC4R-expressing cells, MTII-stimulated cAMP, LANCE TR-FRET. P32245. inhibition, % at 6.5 µM;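 active means inhibition above its plate's cutoff, the mean of tested wells on that plate plus 3 SD, cut at about 29% in these data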;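 further: 0% = Melanotan II alone and 100% = Melanotan II plus saturating MCL0020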
Target sequence (P32245 whole entry, looked up): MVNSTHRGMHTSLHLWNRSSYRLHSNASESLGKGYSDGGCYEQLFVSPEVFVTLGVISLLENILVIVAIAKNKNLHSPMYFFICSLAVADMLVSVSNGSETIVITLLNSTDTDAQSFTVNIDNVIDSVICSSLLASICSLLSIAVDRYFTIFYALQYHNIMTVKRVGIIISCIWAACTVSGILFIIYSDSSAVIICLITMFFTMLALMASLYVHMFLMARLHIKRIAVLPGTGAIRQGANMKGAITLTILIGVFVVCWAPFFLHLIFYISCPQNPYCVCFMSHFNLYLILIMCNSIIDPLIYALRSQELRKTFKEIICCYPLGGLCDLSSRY
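system = U2OS cells with stable human MC4R expression | also added = Melanotan II challenge after compound preincubation | dosing = one concentration, 6.5 µM nominal | incubation = compound 30 min, challenge 1 h, detection 1 h | measured by = TR-FRET with Eu-cAMP and labeled anti-cAMP, 671 nm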
MC4R barr agon: activates human MC4R beta-arrestin recruitment | U2OS MC4R beta-arrestin complementation, luminescence; percent of melanotan II response, DMSO zero | actives 0.98% (n = 360,000) | AID 540308 | activation, % at 8.9 µM;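 active means activation above a per-plate cutoff, the mean activation of sample wells on that plate plus 3 SD, cut at about 8% in these data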
FXN GAA850 act: increases GAA850 frataxin promoter reporter activity; AID 540364; HEK293 lucGAA850 FXN promoter luciferase reporter, 24 h; percent of 10 µM SAHA response; actives 0.56% (n = 360,000); activation, % at 6 µM;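 active means activation above the average of all compounds screened plus 3 SD, cutoff fixed separately per campaign, cut at about 7.5% in these data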;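 further: 0% = DMSO wells and 100% = 10 µM SAHA wells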
Numbers without * were called inactive; . = no result shown.

SMILES | HTR2A ag | AHR act | MC4R antagonist | MC4R barr agon | FXN GAA850 act
CCC(CC)CN1C(N(C)C)=NC[C@@H]1CC(C)C | 9 | 1 | -2 | -1 | -1
O=C(N/N=C/c1ccc(-c2ccccc2[N+](=O)[O-])o1)c1cccnc1 | 7 | 55* | -5 | -1 | 1
Cc1cccc(/N=C/c2sc3ccccc3c2O)n1 | 0 | 37 | -12 | 0 | 3
CC(C)N1C(=O)c2ccccc2NC(=O)C1C(=O)NC1CC1 (centres undefined) | -5 | . | . | . | .
CCOc1ccccc1NC(=O)NCCc1c[nH]c2ccccc12 | -2 | 64* | 16 | 0 | 0
C=CCOc1ccc(/C=N/NC(=O)c2cc3c(OC)cc(OC)cc3[nH]2)cc1 | 2 | 68* | 13 | 2 | 1
O=[N+]([O-])c1ccc(/C=N/Nc2nc(N3CCCCC3)nc(N3CCCCC3)n2)cc1 | 0 | 2 | -1 | -3 | 0
Cc1nn2c(-c3ccncc3)ccnc2c1Br | -4 | -1 | -17 | -3 | 2
Cc1cc(C)nc(/N=C(\N)Nc2cccc([N+](=O)[O-])c2)n1 | -2 | 52* | 3 | -3 | 0
COc1cc(OC)c(OC)cc1/C=C1\CCC(C2CCCC2)C1=O (centres undefined) | -5 | 55* | -5 | -1 | 3
CCn1c2ccccc2c2cc(NC(=O)CSc3nnc(-c4ccc(OC)c(OC)c4)n3N)ccc21 | 2 | 33 | 7 | 0 | 2
C=CCNc1nc(Cl)nc(Nc2cc(Cl)ccc2OC)n1 | 4 | . | 22 | 8.8* | -1
O=C(/C=C/c1c[nH]c2ccccc12)c1cccc2ccccc12 | -1 | 68* | 5 | 0 | 0
O=C(c1ccc(-n2cncn2)c([N+](=O)[O-])c1)N1CCN(S(=O)(=O)c2ccccc2F)CC1 | -3 | -2 | 3 | -3 | 1
CCCn1nc(NS(=O)(=O)c2cccc3nonc23)c2cc3cccc(C)c3nc21 | 6 | 5 | 5 | -2 | 1
CCCNC(=O)C1(C)CCCN(C(=O)c2cccc(C#N)c2)C1 (centres undefined) | -1 | . | 7 | 0 | 2
N#CC(=C(O)CN1CCN(c2ccccc2F)CC1)c1nc(-c2ccc(Cl)cc2)cs1 | 0 | . | 17 | -1 | 0
O=C1c2ccccc2C(=O)N1CCC#Cc1ccc2cc(CCO)oc(=O)c2c1 | 9 | -5 | 7 | 1 | 2
Cc1ccc2nc(-c3ccc(NS(=O)(=O)c4ccccc4)cc3)sc2c1 | -8 | 11 | 14 | 5 | 2
Nc1cccnc1Oc1ccc(F)cc1 | -4 | 1 | 5 | -1 | -1
CSc1ccc(CN2CCC(n3nccc3NC(=O)C3CCOC3)CC2)cc1 (centres undefined) | -3 | 0 | 9 | -2 | -1
O=C(N/N=C/c1ccccc1)c1ccc2c(c1)OCO2 | -4 | 70* | 6 | -2 | 3
CC1(C(=O)NS(=O)(=O)c2cccs2)CCN1C(=O)CC1CCCCC1 (centres undefined) | -1 | . | 7 | 1 | 2
Cc1c(NC(=O)CN2C(=O)NC(C)(c3ccccc3)C2=O)c(=O)n(-c2ccccc2)n1C (centres undefined) | 1 | -1 | 29* | 0 | 1
OCCCNc1ncnc2c1[nH]c1ccccc12 | -1 | 23 | 7 | -1 | 2
SMILES | HTR2A ag | AHR act | MC4R antagonist | MC4R barr agon | FXN GAA850 act
COc1ccc(CNC(=O)CN(C(=O)c2snc(C(N)=O)c2N)c2ccc(F)cc2)cc1 | 5 | -2 | 0 | -3 | -1
O=[N+]([O-])CC(=Nc1ccc(Cl)cc1)N/N=C\c1oc(O)c2ccccc12 | -2 | 95* | -1 | -1 | 2
O=c1oc(CCO)cc2ccc(C#Cc3ccsc3)cc12 | 2 | -2 | 6 | 2 | 3
O=C(Nc1nnc(-c2cccs2)s1)c1cccc(F)c1 | 8 | 56* | 7 | 5 | 2
CCOC(=O)Cc1cc(-c2ccc(F)cc2)nc2ccc3ccccc3c12 | -6 | 61* | 22 | 3 | -1
Fc1ccc2cc(-c3ccccc3F)ncc2c1 | -3 | 76* | 3 | -1 | 7
Cc1ccc(SCC(=O)NNC(=O)c2ccccc2)cc1C | -6 | 0 | 5 | -2 | 0
COc1ccc(-c2[nH]c(-c3ccc4c(c3)OCO4)nc2-c2ccccc2)cc1 | -2 | 74* | -2 | 0 | 0
COCCN=c1scc(-c2ccccc2)n1/N=C/c1c[nH]c2ccccc12 | -1 | 55* | -3 | -1 | 2
CCOC(=O)c1c(C)oc2c(F)c(F)c(F)c(F)c2c1=O | 0 | 3 | 33* | 0 | 2
CCCn1cnnc1CNC(=O)[C@H]1O[C@@H](n2cnc3c(N)ncnc32)[C@H](O)[C@@H]1O | 13 | . | . | . | .
COc1ccccc1CCNC(=O)c1ccccc1SCC(=O)N1CCCC1 | 4 | 8 | -1 | -1 | 2
CC1=NN(C(N)=S)C(=O)C1N=Nc1cccc2ccccc12 (centres undefined) | . | 93* | . | . | .
Cc1ccc(C(=O)NC(=S)Nc2cccc3nsnc23)cc1 | 1 | 21 | 10 | 0 | 3
CCc1c(C)nc2cc(-c3cccc(Br)c3)[nH]n2c1=O | 2 | 70* | 0 | 0 | 5
CCn1cc(C2=NC(C(C)C)CO2)c2ccccc21 (centres undefined) | -6 | 53* | 2 | 1 | 2
CC(=O)O[C@H]1CC(C)(C)C(=C=C/C(C)=C/C=C/C(C)=C/C=C/C=C(C)/C=C/C=C(\C)C(=O)C[C@@]23O[C@]2(C)C[C@@H](O)CC3(C)C)[C@](C)(O)C1 | . | 0 | . | . | .
CC(C)n1c(O)c(N=NC(=O)C2COc3ccccc3O2)c2ccccc21 (centres undefined) | -2 | 58* | 5 | 2 | 2
CN(C)c1ccc(N=Cc2nc(-c3ccccc3)oc2OC(=O)c2ccccc2)cc1 | -1 | 49* | 5 | 1 | 4
Cc1ccc(NC(=O)CCC(=O)NNC(=O)COc2ccccc2)cc1C | 2 | 68* | 10 | -2 | 1
CCc1nc2ccc(C(=O)NCCc3ccccn3)cn2c1N(C)CCC(C)C | 5 | . | 15 | 0 | -2
O=C(Nc1ccc(F)c(Cl)c1)c1ccccc1 | -5 | 56* | -2 | -1 | 3
CN(Cc1ccccc1)C(=O)c1[nH]cnc1C(=O)Nc1cccc(Cl)c1 | -7 | 22 | -3 | 0 | 4
O=C(Nc1ccc(Cl)cc1)Nc1ccccn1 | -3 | 50* | 2 | 1 | 5
C/C(=N\NC(=O)OC(C)(C)C)c1ccc(-n2ccnc2)cc1 | 3 | 68* | 3 | 3 | 2
COC(=O)c1c(NC(=O)COC(=O)CNC(=O)c2cccc(OC(F)F)c2)sc(C)c1C | 1 | . | 15 | 2 | 1
COc1ccc(/C=N/NC(=O)c2cccs2)c2ccccc12 | -4 | 53* | -5 | -2 | 6
CCOC(=O)[C@]12CCC=C1N(CCC1=CCCCC1)C(=O)[C@H](CC(=O)NCCCCc1ccccc1)C2 | -7 | . | . | . | .
